Data set [1] in a line: Cytotoxicity against human PC3M cells after 24 hrs under dark condition. Conditions: PC-3M. It counts as functional, cell-based. In short, it runs like this: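 PC-3M cells in DMEM/10% FBS were seeded at 10000 cells/cm2 and attached overnight. They were exposed to increasing concentrations up to 100 µM for 24 h in the dark, in quadruplicate wells. Detached cells were washed off and attached cells were trypsinised and counted by hemocytometer. Viability is expressed as % of untreated controls, and IC50 was taken from the curves.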

Data set [2] can be described thus: Phototoxicity against human PC3M cells after 24 hrs followed by exposure to 1 J/cm'2 light for 20 mins. It counts as functional, cell-based. Conditions: pc-3m. The procedure, abridged:
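PC-3M cells were plated as for the dark assay and loaded with a range of concentrations for 24 h in quadruplicate. After washing, the medium was replaced with DMEM containing 50 mM HEPES, pH 7.4. Cells were irradiated on ice with a 100 W halogen lamp through a 610 nm long-pass filter and a water IR filter for 20 min, about 1 J/cm2. They were then incubated overnight and viable cells counted by hemocytometer relative to controls, giving IC50.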

Data set [3] in a line: Ratio of IC50 for human PC3M cells under dark condition to IC50 for human PC3M cells exposed to 1 J/cm'2 light. Type of data set: functional. The procedure, abridged:
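Ratio of the dark IC50 (24 h exposure, hemocytometer viable count) to the light IC50 (24 h loading, then 610 nm long-pass halogen light, about 1 J/cm2, 20 min on ice, overnight incubation, then counting) in PC-3M cells.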

For the next data set, the system named is Liver. Put plainly: Biodistribution in human PC3M cells xenografted SCID mouse liver assessed per mg of protein at 1 umol/kg, ip after 24 hrs. It counts as ADME, organism-based. The note with it: in vivo. In short, it runs like this: (§1)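 Male SCID mice carrying PC-3M tumours (2 × 10^6 cells injected into the dorsum between the shoulder blades, grown 5-6 weeks to about 0.1 cm3) received 1.0 µmol/kg ip in 5% dextrose. Tissues were collected at 24 h, solubilised at 37 °C and homogenised. Porphyrin fluorescence (530/645 nm) was read against per-tissue standard curves, vehicle-only background was subtracted, and results are given as pmol/mg tissue protein, mean ± SE, n = 4.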

A short description of data set [4]: Biodistribution in human PC3M cells xenografted SCID mouse tumor assessed per mg of protein at 1 umol/kg, ip after 24 hrs. Type of data set: ADME, organism-based, Neoplasm. The note with it: in vivo. In short, it runs like this:
as §1

Numbered stars: 1 amine (or outer) side, 2 acyl side, 3 side chain; on linkers, the order of the positions; unused ones are H or OH. Bridge positions count the residues as written; N and C are the ends. Square brackets hold non-standard residues; d marks the D form. Peptide text beside a SMILES is read from it. I, II: the chains in the order shown. * marks the point of attachment. X1 = O=C(COCC(=O)*)Nc1ccc(-c2c3nc(c(-c4ccccc4)c4ccc([nH]4)c(-c4ccccc4)c4nc(c(-c5ccccc5)c5ccc2[nH]5)C=C4)C=C3)cc1; NH(CH2CH2O)6CH2CO = O=C(COCCOCCOCCOCCOCCOCCN[*:1])[*:2]

In the case of `N=C(N)NCCC[C@H](NC(=O)[C@H](CCCCN)NC(=O)[C@H](CCCNC(=N)N)NC(=O)[C@H](CCCNC(=N)N)NC(=O)CCCC(=O)Nc1ccc(-c2c3nc(c(-c4ccccc4)c4ccc([nH]4)c(-c4ccccc4)c4nc(c(-c5ccccc5)c5ccc2[nH]5)C=C4)C=C3)cc1)C(=O)O`, the concentration for half-maximal inhibition (IC50) worked out at 10.7 µM in data set [1] and 1.48 µM in data set [2]. Besides, the “Ratio IC50” value in data set [3] came to 7.

For `N=C(N)NCCC[C@H](NC(=O)CNC(=O)COCCOCCOCCOCCOCCOCCNC(=O)COCC(=O)Nc1ccc(-c2c3nc(c(-c4ccccc4)c4ccc([nH]4)c(-c4ccccc4)c4nc(c(-c5ccccc5)c5ccc2[nH]5)C=C4)C=C3)cc1)C(=O)N[C@@H](CCCCN)C(=O)N[C@@H](CCCCN)C(=O)N[C@@H](CCCNC(=N)N)C(=O)N[C@@H](CCCNC(=N)N)C(=O)N[C@@H](CCC(N)=O)C(=O)N[C@@H](CCCNC(=N)N)C(=O)N[C@@H](CCCNC(=N)N)C(=O)N[C@@H](CCCNC(=N)N)C(=O)N1CCC[C@H]1C(=O)N1CCC[C@H]1C(=O)N[C@@H](CCC(N)=O)C(=O)O`, the IC50 in data set [1] worked out at 38.3 µM; in data set [2], 0.4 µM. The “Ratio IC50” value in data set [3] was 96. For the same molecule, the Drug uptake was 16.1 pmol in the data set on Liver and 8.1 pmol in data set [4].

Turning to `CC(C)[C@H](NC(=O)[C@H](CCCCN)NC(=O)[C@H](CCCNC(=N)N)NC(=O)[C@H](CCCCN)NC(=O)[C@H](CCCCN)NC(=O)[C@H](CCCCN)NC(=O)[C@@H]1CCCN1C(=O)CNC(=O)COCCOCCOCCOCCOCCOCCNC(=O)C[C@H](NC(=O)COCC(=O)Nc1ccc(-c2c3nc(c(-c4ccccc4)c4ccc([nH]4)c(-c4ccccc4)c4nc(c(-c5ccccc5)c5ccc2[nH]5)C=C4)C=C3)cc1)C(=O)NCCOCCOCCOCCOCCOCCOCC(=O)NCC(=O)N1CCC[C@H]1C(=O)N[C@@H](CCCCN)C(=O)N[C@@H](CCCCN)C(=O)N[C@@H](CCCCN)C(=O)N[C@@H](CCCNC(=N)N)C(=O)N[C@@H](CCCCN)C(=O)N[C@H](C(=O)O)C(C)C)C(=O)O` (I: X1-D[NH(CH2CH2O)6CH2CO]GPKKKRKV-OH / II: [NH(CH2CH2O)6CH2CO]GPKKKRKV-OH; amide I:1-II:N), the half-inhibitory concentration (IC50) in data set [1] worked out at 20.8 µM; in data set [2], 2.95 µM. In addition, the “Ratio IC50” value in data set [3] was 7.

For the molecule `CC(C)C[C@H](NC(=O)[C@H](CCCCN)NC(=O)[C@H](CCCCN)NC(=O)[C@H](CCCCN)NC(=O)[C@H](C)NC(=O)[C@H](CCC(N)=O)NC(=O)CNC(=O)[C@H](C)NC(=O)[C@H](CCCCN)NC(=O)[C@H](CCCCN)NC(=O)[C@@H](NC(=O)[C@H](C)NC(=O)[C@H](C)NC(=O)[C@@H]1CCCN1C(=O)[C@H](CCCNC(=N)N)NC(=O)[C@H](CCCCN)NC(=O)COCCOCCOCCOCCOCCOCCNC(=O)COCC(=O)Nc1ccc(-c2c3nc(c(-c4ccccc4)c4ccc([nH]4)c(-c4ccccc4)c4nc(c(-c5ccccc5)c5ccc2[nH]5)C=C4)C=C3)cc1)[C@@H](C)O)C(=O)N[C@@H](CCC(=O)O)C(=O)N[C@@H](CC(=O)O)C(=O)N1CCC[C@H]1C(=O)N[C@@H](CCCNC(=N)N)C(=O)N[C@@H](CCCCN)C(=O)N[C@@H](CCCCN)C(=O)N[C@@H](CCCNC(=N)N)C(=O)N[C@@H](CCCNC(=N)N)C(=O)N[C@@H](CCC(N)=O)C(=O)N[C@@H](CCCNC(=N)N)C(=O)N[C@@H](CCCNC(=N)N)C(=O)N[C@@H](CCCNC(=N)N)C(=O)N1CCC[C@H]1C(=O)N1CCC[C@H]1C(=O)N[C@@H](CCC(N)=O)C(=O)NCC(=O)O` (X1-[NH(CH2CH2O)6CH2CO]KRPAATKKAGQAKKKLEDPRKKRRQRRRPPQG-OH), the IC50 in data set [1] was 32.9 µM; in data set [2], 1.21 µM. Also, in data set [3], the Ratio IC50 was found to be 27.

With `Oc1cccc(-c2c3nc(c(-c4cccc(O)c4)c4ccc([nH]4)c(-c4cccc(O)c4)c4ccc([nH]4)c(-c4cccc(O)c4)c4nc2CC4)C=C3)c1`, the half-inhibitory concentration (IC50) in data set [1] was found to be 16.1 µM; in data set [2], 1.61 µM.

Regarding `CC[C@H](C)[C@H](NC(=O)[C@H](CCCCN)NC(=O)[C@@H](NC(=O)[C@H](CCC(N)=O)NC(=O)[C@H](CCCNC(=N)N)NC(=O)COCCOCCOCCOCCOCCOCCNC(=O)COCC(=O)Nc1ccc(-c2c3nc(c(-c4ccccc4)c4ccc([nH]4)c(-c4ccccc4)c4nc(c(-c5ccccc5)c5ccc2[nH]5)C=C4)C=C3)cc1)[C@@H](C)CC)C(=O)N[C@@H](Cc1c[nH]c2ccccc12)C(=O)N[C@@H](Cc1ccccc1)C(=O)N[C@@H](CCC(N)=O)C(=O)N[C@@H](CC(N)=O)C(=O)N[C@@H](CCCNC(=N)N)C(=O)N[C@@H](CCCNC(=N)N)C(=O)N[C@@H](CCSC)C(=O)N[C@@H](CCCCN)C(=O)N[C@@H](Cc1c[nH]c2ccccc12)C(=O)N[C@@H](CCCCN)C(=O)N[C@@H](CCCCN)C(=O)N[C@@H](C)C(=O)N1CCC[C@H]1C(=O)N1CCC[C@H]1C(=O)N[C@@H](CCCCN)C(=O)N[C@@H](CCCCN)C(=O)N[C@@H](CCCCN)C(=O)N[C@@H](CCCNC(=N)N)C(=O)N[C@@H](CCCCN)C(=O)N[C@H](C(=O)NCC(=O)O)C(C)C` (X1-[NH(CH2CH2O)6CH2CO]RQIKIWFQNRRMKWKKAPPKKKRKVG-OH), the figures for the IC50 in data set [1] and in data set [2] were 11.4 µM and 1.34 µM, respectively. Further, the Ratio IC50 in data set [3] stood at 8.5.
